The list is not random: actives were taken first. Their share in the collection is about 5.7%.
Mdm2 MdmX PPI = human Mdm2/MdmX binding inhibition; O15151+Q00987; SaOS-2 split-luciferase Mdm2/MdmX complementation, luminescence; inhibition, % at 8 µM; 3% of 330,000 active;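 active means inhibition of at least 50% at 8 µM in the primary screen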
Target sequence (O15151 whole entry, looked up): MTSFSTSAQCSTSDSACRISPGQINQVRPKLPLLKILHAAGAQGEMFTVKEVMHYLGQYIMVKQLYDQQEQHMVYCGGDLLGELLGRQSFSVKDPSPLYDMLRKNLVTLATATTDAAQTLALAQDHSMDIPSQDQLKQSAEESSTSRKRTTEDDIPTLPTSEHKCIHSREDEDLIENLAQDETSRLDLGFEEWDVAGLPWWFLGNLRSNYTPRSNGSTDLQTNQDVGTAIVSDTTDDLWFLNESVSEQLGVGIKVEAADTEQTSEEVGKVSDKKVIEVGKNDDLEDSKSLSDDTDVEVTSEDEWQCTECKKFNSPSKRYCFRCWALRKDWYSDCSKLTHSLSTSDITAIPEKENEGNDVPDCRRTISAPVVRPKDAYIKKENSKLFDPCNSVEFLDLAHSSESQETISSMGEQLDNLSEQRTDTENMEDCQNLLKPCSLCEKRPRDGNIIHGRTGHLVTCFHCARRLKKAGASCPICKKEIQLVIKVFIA
Target sequence (Q00987 whole entry, looked up): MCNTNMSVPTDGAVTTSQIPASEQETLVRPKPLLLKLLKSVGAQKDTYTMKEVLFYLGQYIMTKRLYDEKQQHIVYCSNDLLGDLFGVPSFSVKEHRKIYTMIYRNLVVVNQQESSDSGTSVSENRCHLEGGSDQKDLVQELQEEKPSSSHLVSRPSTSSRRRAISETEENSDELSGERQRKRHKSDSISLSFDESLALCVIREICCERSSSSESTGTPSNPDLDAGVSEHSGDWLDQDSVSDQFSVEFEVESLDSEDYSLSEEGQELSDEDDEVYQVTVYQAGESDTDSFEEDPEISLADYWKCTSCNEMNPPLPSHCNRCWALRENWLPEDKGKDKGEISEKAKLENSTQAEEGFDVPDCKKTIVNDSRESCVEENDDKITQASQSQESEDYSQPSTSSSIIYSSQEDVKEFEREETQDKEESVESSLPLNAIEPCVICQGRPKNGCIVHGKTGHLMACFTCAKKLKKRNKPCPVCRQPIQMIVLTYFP
Beta apoptosis = blocks beta cell apoptosis; INS-1E cytokine-induced death, ATP luminescence, 48 h; percent of positive-control rescue, neutral wells zero; protection from apoptosis, % (no concentration beside the values); 0.8% of 300,000 active; AID 435005;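 active means Every replicate reaches about 75%, or at least half do and their mean reaches it too, limit read from the data; inconclusive means At least half of replicates reach the limit but their mean does not; inactive means Under half of replicates reach the limit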;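 further: 0% = cytokine-treated negative control wells and 100% = positive control rescue; higher means more ATP so stronger rescue from cytokine killing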
CSC inhib = cancer stem cell inhibition | cancer stem cell-like cells viability, luminescence | inhibition, % at 7.5 µM | 1.1% of 300,000 active | AID 2717; in the data active means inhibition above about 75%; inconclusive means no clear call, values can overlap the other calls; tested in HMLE shEcad cells
SKKanGAS inh = inhibitors of SKKanGAS S. pyogenes growth in kanamycin (SK-promoter or general growth effect); inhibition, % at 7.5 µM; BacTiter-Glo, 6 h; 1.3% of 300,000 active;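 active means mean replicate score, as percent of positive control median, at least 50; inconclusive means mean below 50 but one replicate at or above 50; inactive means mean and every replicate below 50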;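 further: strain carries kanamycin resistance gene driven by streptokinase promoter and grows in 40 µg/ml kanamycin; loss of luminescence reflects streptokinase promoter inhibition or plain growth inhibition; 0% = median of DMSO wells and 100% = positive control at its reference dose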
T cruzi repl = T. cruzi replication inhibition | T. cruzi beta-gal in NIH3T3, luminescence, 90 h | inhibition, % (concentration not given with the values) | AID 1885 | 1.4% of 300,000 active;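 active means mean inhibition across valid replicates above about 55%, limit read from the data; inconclusive means mean below that limit but half or more replicates reach it; inactive means mean below it, under half of replicates reach it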;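 further: signal also drops with host cell toxicity which is not excluded here; 0% = plate median of DMSO wells and 100% = zero luminescence signal; higher percent means less beta-gal luminescence so fewer parasites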
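assay system = mouse NIH/3T3 fibroblasts infected with β-gal-expressing T. cruzi Tulahuen C4 | input = 5,000 NIH/3T3 host cells per well | buffer or medium = DMEM plus 2% FBS | timing = 3 h host attachment, then at least 90 h co-culture | measured by = GalScreen luminescence, 60 min | evaluation = luminescence reflecting intracellular parasite burden, expressed as percent inhibition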
Calb FLC = C. albicans growth modulation with fluconazole | growth inhibition, % (concentration not given with the values) | 0.57% of 300,000 active | C. albicans CaCi-2 (fluconazole-resistant clinical isolate) + fluconazole, Alamar Blue growth, 48 h;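 active means growth inhibition above about 58% in most replicates, limit read from the data, passing the limit was not always enough; inconclusive means exactly half the replicates above a set limit; inactive means most replicates below a set limit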;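 further: all wells also contain fluconazole at 8 µg/ml as a sub-toxic cotreatment; 0% = median of DMSO wells and 100% = median of geldanamycin control wells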
Mdm2 MdmX conf = human Mdm2/MdmX binding inhibition, confirmed. shares compounds with Mdm2 MdmX PPI. luminescent assay. inhibition, % at 8 µM. 55% of 10,000 active; in the data active means inhibition above about 40%
Full FLuc ctr = inhibits full-length luciferase, flagging false Mdm2/MdmX hits. 77% of 6,200 active. shares compounds with Mdm2 MdmX PPI. SaOS-2 full-length luciferase counterscreen, luminescence. inhibition, % at 8 µM;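 active means mean inhibition at 8 µM reaching about 37%, which flags the compound as non-specific, limit read from the data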;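 further: p53-null SaOS-2 cells with luciferase driven by a doxycycline-inducible promoter; compound on cells about two nights before reading with doxycycline added after day one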
Starred values were filed as active, the others as inactive; ? = inconclusive; nt = no result shown.

SMILES	Mdm2 MdmX PPI	Beta apoptosis	CSC inhib	SKKanGAS inh	T cruzi repl	Calb FLC	Mdm2 MdmX conf	Full FLuc ctr
O=C(NCCOc1ccccc1)C(c1ccccc1)c1ccccc1	10	-5	12	6	-17	-5	nt	nt
CCOC(=O)C1CNc2cc(S(=O)(=O)CC)ccc2O1 (stereo not given)	-8	-1	-9	0	-5	-10	nt	nt
CC(C)n1c(SCC(=O)NC2CCCCC2)nnc1-c1ccco1	3	3	-2	-12	-6	1	nt	nt
COc1ccc(C(=O)c2no[n+]([O-])c2C(=O)c2ccc(OC)cc2)cc1	62*	-13	-40	-13	-15	8	26	nt
COc1ccc2c(/C=C/c3cc[n+](C)cc3)c[nH]c2c1	22	59	0	-1	54	0	nt	nt
COc1cc(OC)c2c(-c3ccccc3)cc(=O)oc2c1C(CCN1CCOCC1)c1ccc2c(c1)OCO2 (stereo not given)	30	nt	nt	nt	nt	nt	nt	nt
CCn1c(=O)c([N+](=O)[O-])c(NCCN(C)C)c2ccccc21	12	-8	1	13	7	2	nt	nt
Cc1cccc(N(C)S(=O)(=O)c2ccc(-c3cnc(C4CC4)o3)cc2)c1	74*	54	78*	2	4	4	59*	103*
COc1ccc(OC)c(/C=C2\SC(N3CCCCC3)=NC2=O)c1	6	-11	-9	-2	0	3	nt	nt
C=C1C(=O)O[C@@H]2[C@H]3O[C@]3(C)CC/C=C(\C)CC[C@@H]12	68*	-11	-8	nt	nt	nt	54*	62*
Clc1ccc(-c2csc(N3CCOCC3)n2)cc1	-121	nt	nt	-14	-13	16	nt	nt
CC(NC(=O)Nc1ccc(Br)cc1)C(C)(C)C (stereo not given)	13	2	2	-15	-2	0	nt	nt
COc1cc(N/N=C/c2ccc(N(C)C)cc2)ncn1	-133	3	4	8	-9	19	nt	nt
N/C(=N\OC(=O)CC(c1ccccc1)c1ccccc1)c1cccnc1	88*	2	22	-20	8	16	64*	100*
CCOc1ccc(N=Nc2ccc(O)c3ncccc23)cc1	68*	55	103*	92*	65*	83*	81*	23
COc1cc(SC)ccc1C(=O)OCC(=O)N1CCN(C(C)=O)CC1	-19	0	-16	-1	-2	1	nt	nt
COCC(=O)OCC(=O)Nc1ccccc1-c1ccccc1	-7	-7	6	-5	-27	-2	nt	nt
COc1ccc(N2CCN(C(=O)Cn3ncc4c([nH]c5ccccc54)c3=O)CC2)cc1	50*	-2	8	-10	-12	0	16	nt
Cc1cc(C)cc(NC(=O)C(=O)NCCCN2CCOCC2)c1	29	-2	-3	-2	4	-2	nt	nt
CCOC(=O)C1=C(C)Nc2sc(C(=O)c3ccc(F)cc3)c(N)c2C1c1ccc(C(=O)OC)cc1 (stereo not given)	61*	1	nt	31	50	8	22	nt
Cc1ccc(N(Cc2ccco2)C(=O)c2ccc(N3CCCCC3)c([N+](=O)[O-])c2)cc1	54*	29	64	1	56*	1	29	nt
Cc1ccc(N=C(NOCc2ccc(Cl)cc2Cl)c2nonc2N)c(C)c1	30	11	1	34	?	-2	nt	nt
Cn1nc(-c2ccccc2)c(CO)c1Oc1cccc(C(F)(F)F)c1	-21	-9	nt	-2	4	2	nt	nt
O=C(NCc1ccc(F)cc1)C(=O)NCC1OCCN1S(=O)(=O)c1cccs1 (stereo not given)	8	4	-5	-1	-7	-1	nt	nt
CC1CCCCN1C(=O)C(=O)c1cn(CC(=O)N2CCCC2)c2ccccc12 (stereo not given)	18	-2	5	1	-8	-5	nt	nt
SMILES	Mdm2 MdmX PPI	Beta apoptosis	CSC inhib	SKKanGAS inh	T cruzi repl	Calb FLC	Mdm2 MdmX conf	Full FLuc ctr
Cc1ccccc1OCC(O)Cn1c(=N)n(Cc2ccccc2)c2ccccc21 (stereo not given)	97*	64	?	-5	55*	16	96*	29
Cc1cc(C[n+]2ncsc2N)c2ncccc2c1	99*	-4	-7	-16	8	-4	17	nt
COc1ccc(C2c3ccc4ccccc4c3Oc3ncn(CCN(C)C)c(=N)c32)cc1 (stereo not given)	91*	7	16	0	59*	25	43*	64*
Cc1cc(NC(=O)COC(=O)c2c(Cl)cccc2Cl)no1	88*	-4	nt	nt	nt	nt	59*	54*
CCN1C(=O)c2cccc3c(S(=O)(=O)N4CCC(C)CC4)ccc1c23	83*	-9	-12	nt	nt	nt	42*	83*
Cc1ccc(-c2cnc(C3CC3)o2)cc1S(=O)(=O)Nc1ccccc1	61*	nt	nt	2	15	-10	66*	34
CCOC(=O)C(C(=O)OCC)C(C(=O)OCC)N1CCOCC1 (stereo not given)	100*	nt	35	-13	-21	-8	-16	nt
CCOC(=O)c1c(-c2ccc(F)cc2)csc1NC(=O)c1c(-c2ccccc2)noc1C	85*	5	21	11	36	16	50*	48*
C=CCn1c(C)cc(C(=O)CN2C(=O)c3ccccc3S2(=O)=O)c1C	74*	2	-8	nt	nt	nt	79*	53*
COc1ccccc1NC(=O)Nc1cc(NC(=O)Nc2ccccc2OC)c(C)nc1C	56*	51	0	2	-5	-9	33	61*
Cc1c(C)n(C)c2ccc(C(=O)N3CCN(c4ccccc4)CC3)cc12	12	-9	10	17	12	-5	nt	nt
COCCNc1ccc(S(=O)(=O)N2CCCC2)cn1	34	nt	-2	3	-10	3	nt	nt
Cc1ccc(NC(=O)c2ccc(NCCCN3CCOCC3)c([N+](=O)[O-])c2)cc1Cl	56*	24	51	-1	33	4	37	69*
CCCNC(=O)COC(=O)c1ccccc1C(=O)c1ccc(Cl)c([N+](=O)[O-])c1	98*	-13	-7	7	32	-14	88*	52*
CS(=O)(=O)c1ccc([C@@H](O)[C@@H](CF)NC(=O)C(Cl)Cl)cc1	5	22	-15	nt	nt	nt	nt	nt

Screening data as filed in PubChem BioAssay.
